Activity calls are given as the source filed them. No cut-off for these calls is given here.
Legend:
Rattus norvegicus [1] = experiment: Antagonist activity at 5HT3 receptor in Sprague-Dawley rat assessed as inhibition of 1-phenylbiguanide-induced bradycardia at 10 ug/kg, iv administered 5 mins before 1-phenylbiguanide challenge measured after 5 to 30 mins post-treatment by von Bezold-Jarisch reflex test; assay type: functional; set-up: scale not given: the % may be the effect or the level left
In short: (§1)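 Urethane-anesthetized rats, compound given iv. Agonism was scored as the compound itself evoking the von Bezold-Jarisch reflex (bradycardia). Antagonism was tested by giving the compound iv 5, 15 or 30 min before phenylbiguanide (PBG) and scoring the reduction of PBG-evoked bradycardia. ED50 is the dose giving half of the maximal bradycardia evoked by the same compound.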

[2] = target: T1, Adrenergic receptor alpha-1 (Rattus norvegicus, UniProt P15823+P23944+P43140); experiment: Displacement of [3H]prazosin from adrenergic alpha1 receptor in rat cortex
T1 sequence (P15823 whole entry): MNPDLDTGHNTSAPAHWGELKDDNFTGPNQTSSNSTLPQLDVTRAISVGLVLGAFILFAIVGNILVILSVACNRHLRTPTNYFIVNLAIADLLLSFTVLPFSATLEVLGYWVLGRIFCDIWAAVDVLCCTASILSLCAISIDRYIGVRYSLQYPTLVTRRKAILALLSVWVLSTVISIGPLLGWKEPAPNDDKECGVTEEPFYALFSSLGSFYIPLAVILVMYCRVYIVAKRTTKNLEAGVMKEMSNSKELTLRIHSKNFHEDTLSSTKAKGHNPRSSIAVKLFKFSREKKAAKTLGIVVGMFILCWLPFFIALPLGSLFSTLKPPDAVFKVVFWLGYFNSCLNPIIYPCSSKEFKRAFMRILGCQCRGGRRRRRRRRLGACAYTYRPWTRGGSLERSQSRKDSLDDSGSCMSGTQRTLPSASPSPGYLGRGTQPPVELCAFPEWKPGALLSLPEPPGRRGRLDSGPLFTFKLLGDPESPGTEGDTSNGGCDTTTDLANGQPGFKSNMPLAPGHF
T1 sequence (P23944 whole entry): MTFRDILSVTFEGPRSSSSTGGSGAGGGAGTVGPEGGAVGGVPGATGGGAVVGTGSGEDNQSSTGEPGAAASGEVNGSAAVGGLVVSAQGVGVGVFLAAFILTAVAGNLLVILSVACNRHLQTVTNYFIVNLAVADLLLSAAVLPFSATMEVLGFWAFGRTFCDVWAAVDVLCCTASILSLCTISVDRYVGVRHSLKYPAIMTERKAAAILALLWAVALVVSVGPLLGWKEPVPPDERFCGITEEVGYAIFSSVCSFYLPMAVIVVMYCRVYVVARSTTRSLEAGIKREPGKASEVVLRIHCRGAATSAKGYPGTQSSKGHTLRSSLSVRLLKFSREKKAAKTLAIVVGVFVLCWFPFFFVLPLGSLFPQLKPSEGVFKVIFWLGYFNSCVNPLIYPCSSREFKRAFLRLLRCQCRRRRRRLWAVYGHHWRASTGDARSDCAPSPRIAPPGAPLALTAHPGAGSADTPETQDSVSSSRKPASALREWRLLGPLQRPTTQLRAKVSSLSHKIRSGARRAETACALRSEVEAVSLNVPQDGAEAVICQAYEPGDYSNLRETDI
T1 sequence (P43140 whole entry): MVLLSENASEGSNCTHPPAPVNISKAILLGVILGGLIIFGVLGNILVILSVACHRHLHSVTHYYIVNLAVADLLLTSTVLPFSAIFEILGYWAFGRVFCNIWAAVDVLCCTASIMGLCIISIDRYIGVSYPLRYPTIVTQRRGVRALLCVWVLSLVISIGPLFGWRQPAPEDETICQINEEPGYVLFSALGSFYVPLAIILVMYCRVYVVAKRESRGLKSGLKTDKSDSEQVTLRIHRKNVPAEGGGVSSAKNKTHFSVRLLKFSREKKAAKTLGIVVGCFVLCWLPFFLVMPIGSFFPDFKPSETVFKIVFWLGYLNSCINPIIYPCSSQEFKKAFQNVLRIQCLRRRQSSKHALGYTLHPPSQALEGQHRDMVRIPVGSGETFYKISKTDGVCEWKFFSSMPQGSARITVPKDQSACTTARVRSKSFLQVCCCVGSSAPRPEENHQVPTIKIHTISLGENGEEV

Rattus norvegicus [3] = experiment: Agonist activity at 5HT3 receptor in Sprague-Dawley rat assessed as induction of bradycardia at 10 ug/kg, iv measured after 5 to 30 mins post-treatment by von Bezold-Jarisch reflex test; assay type: functional; in short: as §1
Rattus norvegicus [4] = experiment: Agonist activity at 5HT3 receptor in iv dosed Sprague-Dawley rat assessed as induction of bradycardia measured after 5 to 30 mins post-treatment by von Bezold-Jarisch reflex test; assay type: functional; in short: as §1
Rattus norvegicus [5] = experiment: Antagonist activity at 5HT3 receptor in iv dosed Sprague-Dawley rat assessed as inhibition of 1-phenylbiguanide-induced bradycardia administered 5 mins before 1-phenylbiguanide challenge measured after 5 to 30 mins post-treatment by von Bezold-Jarisch reflex test; assay type: functional; in short: as §1
Rattus norvegicus [6] = experiment: Agonist activity at 5HT3 receptor in Sprague-Dawley rat assessed as induction of bradycardia at 100 ug/kg, iv measured after 5 to 30 mins post-treatment by von Bezold-Jarisch reflex test; assay type: functional; in short: as §1
[7] = target: T2, 5-hydroxytryptamine receptor 3A (Rattus norvegicus, UniProt P35563); experiment: Displacement of [3H]LY278584 from 5HT3 receptor in rat cortical homogenate
T2 sequence (P35563 whole entry): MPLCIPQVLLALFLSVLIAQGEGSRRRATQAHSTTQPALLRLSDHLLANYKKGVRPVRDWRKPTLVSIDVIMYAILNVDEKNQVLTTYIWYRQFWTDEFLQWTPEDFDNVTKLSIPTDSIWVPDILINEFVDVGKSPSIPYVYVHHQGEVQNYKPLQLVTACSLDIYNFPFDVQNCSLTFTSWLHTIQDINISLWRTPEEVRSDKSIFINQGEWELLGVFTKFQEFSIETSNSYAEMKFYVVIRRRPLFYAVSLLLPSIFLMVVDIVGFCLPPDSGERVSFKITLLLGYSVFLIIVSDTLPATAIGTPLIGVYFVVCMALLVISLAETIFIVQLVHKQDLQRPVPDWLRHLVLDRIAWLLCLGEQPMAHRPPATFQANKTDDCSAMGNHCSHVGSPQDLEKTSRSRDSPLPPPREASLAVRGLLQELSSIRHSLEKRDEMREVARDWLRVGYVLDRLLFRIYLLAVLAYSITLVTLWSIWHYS
In short: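 Rat cortical homogenate, competition against [3H]LY278584 binding. Ki is the concentration giving half-maximal inhibition of binding, as the mean ± S.E.M. of three determinations.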

Rattus norvegicus [8] = experiment: Antagonist activity at 5HT3 receptor in Sprague-Dawley rat assessed as inhibition of 1-phenylbiguanide-induced bradycardia at 100 ug/kg, iv administered 5 mins before 1-phenylbiguanide challenge measured after 5 to 30 mins post-treatment by von Bezold-Jarisch reflex test; assay type: functional; in short: as §1
Rattus norvegicus [9] = experiment: Antagonist activity at 5HT3 receptor in Sprague-Dawley rat assessed as inhibition of 1-phenylbiguanide-induced bradycardia at 50 ug/kg, iv administered 5 mins before 1-phenylbiguanide challenge measured after 5 to 30 mins post-treatment by von Bezold-Jarisch reflex test; assay type: functional; in short: as §1
[10] = target: T3, 5-hydroxytryptamine receptor 3A (Cavia porcellus, UniProt O70212); experiment: Antagonist activity at 5HT3 receptor in spontaneously beating guinea pig right atrium assessed as inhibition of serotonin-induced maximum response by noncompetitive binding assay; assay type: tissue-based, Cardiac atrium; details: read-out: IC50
T3 sequence (O70212 whole entry): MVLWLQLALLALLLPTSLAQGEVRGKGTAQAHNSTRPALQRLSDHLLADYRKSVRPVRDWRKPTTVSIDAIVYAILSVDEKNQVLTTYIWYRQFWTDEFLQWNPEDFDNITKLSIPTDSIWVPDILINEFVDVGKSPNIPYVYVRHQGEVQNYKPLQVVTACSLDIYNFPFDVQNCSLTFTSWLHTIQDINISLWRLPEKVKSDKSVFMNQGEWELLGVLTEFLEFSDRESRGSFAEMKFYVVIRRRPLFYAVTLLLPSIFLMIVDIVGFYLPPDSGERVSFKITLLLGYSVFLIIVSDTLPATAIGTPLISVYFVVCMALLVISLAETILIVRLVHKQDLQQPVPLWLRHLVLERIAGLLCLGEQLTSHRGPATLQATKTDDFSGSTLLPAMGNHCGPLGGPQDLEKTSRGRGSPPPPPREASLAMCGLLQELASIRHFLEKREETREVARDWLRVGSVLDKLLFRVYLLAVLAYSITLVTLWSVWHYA
In short: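 Spontaneously beating guinea pig right atria, exposed 30 min to test compound at 10 μM, followed by cumulative 5-HT log concentration-response curves versus control. Mean ± SEM of five to seven observations.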

Rattus norvegicus [11] = experiment: Agonist activity at 5HT3 receptor in Sprague-Dawley rat assessed as induction of bradycardia at 50 ug/kg, iv measured after 5 to 30 mins post-treatment by von Bezold-Jarisch reflex test; assay type: functional; in short: as §1
[12] = target: T4, Alpha-2A adrenergic receptor (Rattus norvegicus, UniProt P22909); experiment: Displacement of [3H]RX821002 from adrenergic alpha2 receptor in rat cortex
T4 sequence (P22909 whole entry): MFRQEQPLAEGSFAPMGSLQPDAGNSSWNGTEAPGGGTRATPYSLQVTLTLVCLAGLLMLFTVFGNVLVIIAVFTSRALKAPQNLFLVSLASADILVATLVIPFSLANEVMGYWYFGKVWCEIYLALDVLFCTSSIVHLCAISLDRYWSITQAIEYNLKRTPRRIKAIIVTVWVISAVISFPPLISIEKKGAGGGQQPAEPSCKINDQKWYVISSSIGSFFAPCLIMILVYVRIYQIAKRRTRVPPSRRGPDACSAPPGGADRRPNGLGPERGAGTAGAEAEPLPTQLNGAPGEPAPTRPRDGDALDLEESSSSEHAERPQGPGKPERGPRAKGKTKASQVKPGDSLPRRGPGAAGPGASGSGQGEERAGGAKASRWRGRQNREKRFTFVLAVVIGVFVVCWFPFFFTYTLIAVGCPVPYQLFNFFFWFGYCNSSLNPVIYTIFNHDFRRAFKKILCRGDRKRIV

D(2) dopamine receptor = D(2) dopamine receptor (Rattus norvegicus, UniProt P61169); experiment: Displacement of [3H]spiperone from dopamine D2 receptor in rat striatum
D(2) dopamine receptor, sequence (P61169 whole entry): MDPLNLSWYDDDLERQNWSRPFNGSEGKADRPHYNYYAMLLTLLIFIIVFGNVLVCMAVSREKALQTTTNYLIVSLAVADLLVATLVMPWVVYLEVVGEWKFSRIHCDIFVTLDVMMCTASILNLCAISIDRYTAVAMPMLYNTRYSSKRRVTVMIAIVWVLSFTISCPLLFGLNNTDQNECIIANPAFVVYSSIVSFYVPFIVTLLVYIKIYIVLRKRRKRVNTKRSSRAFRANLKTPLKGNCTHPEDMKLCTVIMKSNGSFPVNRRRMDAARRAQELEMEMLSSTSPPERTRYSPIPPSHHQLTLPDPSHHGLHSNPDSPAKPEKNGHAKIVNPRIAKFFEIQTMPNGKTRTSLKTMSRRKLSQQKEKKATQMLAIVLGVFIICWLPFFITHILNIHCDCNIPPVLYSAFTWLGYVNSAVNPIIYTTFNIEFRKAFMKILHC

[13] = target: T5, 5-hydroxytryptamine receptor 1A (Rattus norvegicus, UniProt P19327); experiment: Displacement of [3H]8-OHDPAT from 5HT1A receptor in rat hippocampus; assay type: tissue-based
T5 sequence (P19327 whole entry): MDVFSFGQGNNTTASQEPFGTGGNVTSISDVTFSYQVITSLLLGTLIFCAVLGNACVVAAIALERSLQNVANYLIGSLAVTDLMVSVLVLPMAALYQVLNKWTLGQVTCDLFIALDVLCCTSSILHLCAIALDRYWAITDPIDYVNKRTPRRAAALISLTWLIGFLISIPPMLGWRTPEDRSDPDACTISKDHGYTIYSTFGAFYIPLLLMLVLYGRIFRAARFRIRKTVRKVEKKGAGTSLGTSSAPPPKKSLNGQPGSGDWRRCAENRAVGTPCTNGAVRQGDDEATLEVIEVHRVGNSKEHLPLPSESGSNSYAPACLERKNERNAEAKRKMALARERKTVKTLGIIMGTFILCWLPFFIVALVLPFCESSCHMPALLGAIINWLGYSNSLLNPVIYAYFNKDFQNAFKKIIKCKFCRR

[14] = target: 5-hydroxytryptamine receptor 2A (Rattus norvegicus, UniProt P14842); experiment: Displacement of [3H]ketanserin from 5HT2A receptor in rat cortex
5-hydroxytryptamine receptor 2A, sequence (P14842 whole entry): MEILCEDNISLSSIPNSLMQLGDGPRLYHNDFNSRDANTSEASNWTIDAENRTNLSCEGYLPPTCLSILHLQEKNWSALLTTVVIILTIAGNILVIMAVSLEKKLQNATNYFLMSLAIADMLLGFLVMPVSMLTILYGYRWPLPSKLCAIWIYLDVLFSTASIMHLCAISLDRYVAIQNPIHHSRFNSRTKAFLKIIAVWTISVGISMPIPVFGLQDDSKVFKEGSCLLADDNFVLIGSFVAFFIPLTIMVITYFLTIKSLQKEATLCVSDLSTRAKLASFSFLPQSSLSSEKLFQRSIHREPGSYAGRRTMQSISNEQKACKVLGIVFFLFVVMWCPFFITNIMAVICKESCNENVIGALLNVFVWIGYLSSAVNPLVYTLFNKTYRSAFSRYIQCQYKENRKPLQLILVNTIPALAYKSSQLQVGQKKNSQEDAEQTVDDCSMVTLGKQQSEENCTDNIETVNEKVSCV

D(1A) dopamine receptor = D(1A) dopamine receptor (Rattus norvegicus, UniProt P18901); experiment: Displacement of [3H]SCH-23390 from dopamine D1 receptor in rat striatum
D(1A) dopamine receptor, sequence (P18901 whole entry): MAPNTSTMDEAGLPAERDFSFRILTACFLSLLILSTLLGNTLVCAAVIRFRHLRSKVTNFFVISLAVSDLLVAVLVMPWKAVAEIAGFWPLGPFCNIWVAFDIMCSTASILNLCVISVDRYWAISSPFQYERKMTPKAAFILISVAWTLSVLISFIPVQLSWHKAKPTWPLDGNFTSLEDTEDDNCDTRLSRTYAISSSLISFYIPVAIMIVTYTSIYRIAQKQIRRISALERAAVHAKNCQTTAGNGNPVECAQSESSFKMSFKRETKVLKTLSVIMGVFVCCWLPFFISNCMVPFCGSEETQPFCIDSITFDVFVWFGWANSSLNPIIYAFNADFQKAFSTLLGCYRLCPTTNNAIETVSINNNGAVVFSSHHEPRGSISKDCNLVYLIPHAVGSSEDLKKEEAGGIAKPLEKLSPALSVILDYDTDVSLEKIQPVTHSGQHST

Cc1cccc2nc(N3CCN(Cc4c[nH]cn4)CC3)c3cccn3c12
Activity (Rattus norvegicus [1]): 60%
Ki [2]: > 10000 nM
Activity (Rattus norvegicus [3]): inactive
ED50 (Rattus norvegicus [4]): 0.037 mg/kg
ID50 (Rattus norvegicus [5]): 0.0035 mg/kg

NNC(=O)CN1CCN(c2nc3cc(F)ccc3n3cccc23)CC1
Activity (Rattus norvegicus [6]): 80%
Activity (Rattus norvegicus [1]): inactive
Ki ([7]; read-out: Ki): 44.3 nM
Activity (Rattus norvegicus [8]): inactive
Activity (Rattus norvegicus [3]): inactive
ED50 (Rattus norvegicus [4]): 0.057 mg/kg
Activity (Rattus norvegicus [9]): inactive

Oc1ccc2c(c1)nc(N1CCN(Cc3c[nH]cn3)CC1)c1cccn12
Activity (Rattus norvegicus [1]): 62%
Ki ([7]; read-out: Ki): 2.25 nM
IC50 [10]: 2630 nM
Activity (Rattus norvegicus [11]): 50%
Activity (Rattus norvegicus [3]): 45%
ED50 (Rattus norvegicus [4]): 0.028 mg/kg
ID50 (Rattus norvegicus [5]): 0.0065 mg/kg
Activity (Rattus norvegicus [9]): 90%

Cc1cccc2nc(N3CCN(Cc4ccccc4)CC3)c3cccn3c12
Ki [7]: 8.8 nM

Fc1ccc2c(c1)nc(N1CCN(CCn3ccnc3)CC1)c1cccn12
Ki ([7]; read-out: Ki): 22.2 nM

Fc1ccc2c(c1)nc(N1CCN(Cc3ncc[nH]3)CC1)c1cccn12
Ki [12]: > 10000 nM
Ki [2]: > 10000 nM
Ki (D(2) dopamine receptor): > 10000 nM
Ki [13]: > 10000 nM
Ki ([7]; read-out: Ki): 5.6 nM
Ki [14]: > 10000 nM
Ki (D(1A) dopamine receptor): > 10000 nM

Fc1ccc2c(c1)nc(N1CCN(CCc3cnc[nH]3)CC1)c1cccn12
Ki ([7]; read-out: Ki): 330 nM

Cc1cccc2nc(N3CCN(Cc4cnc[nH]4)CC3)c3cccn3c12
Ki [12]: > 10000 nM
Ki (D(2) dopamine receptor): > 10000 nM
Ki [13]: > 10000 nM
Ki ([7]; read-out: Ki): 0.49 nM
Ki [14]: 9810 nM
Ki (D(1A) dopamine receptor): > 10000 nM

CN1CCN(c2nc3cccc(F)c3n3cccc23)CC1
Ki ([7]; read-out: Ki): 0.44 nM
ID50 (Rattus norvegicus [5]): 0.12 mg/kg

CN1CCN(c2nc3cc(F)ccc3n3cccc23)CC1
Ki ([7]; read-out: Ki): 0.81 nM
ID50 (Rattus norvegicus [5]): 0.6 mg/kg

Fc1ccc2c(c1)nc(N1CCN(Cc3ccccc3)CC1)c1cccn12
Ki [7]: 13 nM

Fc1ccc2c(c1)nc(N1CCN(CC3=NCCN3)CC1)c1cccn12
Ki ([7]; read-out: Ki): 30 nM

Cc1cccc2nc(N3CCN(CCn4ccnc4)CC3)c3cccn3c12
Ki ([7]; read-out: Ki): 17.8 nM

Cc1cccc2nc(N3CCN(C)CC3)c3cccn3c12
Ki ([7]; read-out: Ki): 0.79 nM
